Data taken from ChEMBL document CHEMBL3286393 (J Med Chem, 2014).
pIC50: −log10 of the molar value.

How the values were obtained:
[1] = target: T1, Prostaglandin G/H synthase 2 (Homo sapiens, UniProt P35354); assay: Inhibition of COX2-mediated PGF2alpha formation in LPS-stimulated human monocytes preincubated for 15 mins before arachidonic acid substrate addition measured after 30 mins by UPLC-MS/MS analysis; type: cell-based
T1 sequence (P35354 whole entry): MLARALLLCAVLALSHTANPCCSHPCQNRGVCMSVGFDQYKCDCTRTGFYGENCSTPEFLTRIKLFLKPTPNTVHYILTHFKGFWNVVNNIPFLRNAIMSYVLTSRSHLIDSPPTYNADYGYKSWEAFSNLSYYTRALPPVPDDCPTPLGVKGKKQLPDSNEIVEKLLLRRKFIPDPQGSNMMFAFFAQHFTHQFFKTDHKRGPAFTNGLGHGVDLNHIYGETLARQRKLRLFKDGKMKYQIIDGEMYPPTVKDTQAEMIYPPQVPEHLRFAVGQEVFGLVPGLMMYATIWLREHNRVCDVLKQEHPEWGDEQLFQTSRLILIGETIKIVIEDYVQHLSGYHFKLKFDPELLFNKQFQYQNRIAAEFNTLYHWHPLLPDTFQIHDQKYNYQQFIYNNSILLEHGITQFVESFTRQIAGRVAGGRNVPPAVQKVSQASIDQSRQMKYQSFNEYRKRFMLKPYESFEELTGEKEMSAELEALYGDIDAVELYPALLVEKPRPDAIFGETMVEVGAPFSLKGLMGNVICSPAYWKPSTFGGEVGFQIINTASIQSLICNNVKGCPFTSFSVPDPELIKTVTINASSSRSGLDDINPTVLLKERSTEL

[2] = target: T1, Prostaglandin G/H synthase 2; assay: Inhibition of COX2-mediated PGD2 formation in LPS-stimulated human monocytes preincubated for 15 mins before arachidonic acid substrate addition measured after 30 mins by UPLC-MS/MS analysis; type: cell-based
[3] = system: Mus musculus; assay: Antiinflammatory activity in zymosan-induced peritonitis CD1 mouse model assessed as suppression of MPO activity at 10 mg/kg, ip administered 30 mins before challenge measured 4 hrs post zymosan challenge relative to control; type: functional; conditions: route intraperitoneal
How it was run: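 In male CD-1 mice (n = 5−11 per group), dose was given ip in 2% DMSO/saline 30 min before ip zymosan (2 mg/mL, 0.5 mL). Lavage 4 h later. Pelleted exudate cells disrupted; supernatant mixed with 0.167 mg/mL o-dianisidine and 0.0005% H2O2 in PBS, read kinetically by absorbance. U/mL from human neutrophil MPO calibration; % inhibition vs vehicle.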

[4] = system: Mus musculus; assay: Antiinflammatory activity in zymosan-induced peritonitis CD1 mouse model assessed as suppression of neutrophil infiltration at 10 mg/kg, ip administered 30 mins before challenge measured 4 hrs post zymosan challenge relative to control; type: functional; conditions: route intraperitoneal
How it was run: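 Zymosan peritonitis in male CD-1 mice (n = 5−11): ip dose in 2% DMSO/saline 30 min before ip zymosan. Peritoneal lavage with 3 mL cold PBS at 4 h. Exudate cells counted by light microscopy in a Burker chamber after trypan blue staining; % inhibition vs vehicle.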

[5] = system: Monocyte; assay: Inhibition of 11-HETE formation in LPS-stimulated human monocytes preincubated for 15 mins before arachidonic acid substrate addition measured after 30 mins by UPLC-MS/MS analysis; type: functional, cell-based
How it was run: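 Fresh human monocytes (adherence-isolated, >85% CD14+; 5 × 10⁶/well) primed with LPS 1 μg/mL for 24 h. Washed, 15 min preincubation, then 2.5 μM A23187 plus 20 μM arachidonic acid for 30 min. Eicosanoids extracted and measured by UPLC-MS/MS, normalized to PGB1 as relative intensities. Two to three independent experiments.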

Compound | pIC50 [1] | pIC50 [2] | inhibition in vivo at 10 mg/kg [3] | inhibition in vivo at 10 mg/kg [4] | pIC50 [5]
COc1cc(/C=C/c2cc(/C=C/c3cc(CC=C(C)C)c(O)c(OC)c3)[nH]n2)cc(CC=C(C)C)c1O | < 5.00 | < 5.00 | 39% | 75% | –
COc1cc(/C=C/C(=O)CC(=O)/C=C/c2ccc(O)c(OC)c2)ccc1O [CURCUMIN] | – | – | – | – | 5.92
